Source: PubChem BioAssay (several laboratories)
Shown are actives, neighbours in structure and some others; about 5.9% of the full set was active somewhere.
HUVEC prolif 384 = human endothelial cell proliferation inhibition | HUVEC proliferation, CellTiter-Glo luminescence, 72 h; stronger effect = lower value | viability, % at 10 µM (by protocol) | 1.1% of 86,000 active | AID 648;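 active = viability at or below 30%; inactive = viability above 30%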
Jurkat viability = cytotoxic compounds reducing Jurkat cell viability | Jurkat E6.1 viability, ATP luminescence, 48 h | inhibition, % at 4 µM | AID 463 | 1.2% of 56,000 active;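 active = inhibition above the mean inhibition of all tested compounds plus 3 SD, cut at about 28% in these data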
MT1-MMP txn act = activates MT1-MMP transcription; HT1080 MT1-MMP promoter luciferase reporter, luminescence, overnight; stronger effect = higher value; 0.16% of 86,000 active; AID 750; activation factor at 10 µM;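 active = activation factor of at least 2 for MT1-MMP transcription at 10 µM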
PTK2B oligo ant = antagonists of human Pyk2 oligomerization | Q293 cells, Pyk2 FERM NanoBiT luminescence; stronger effect = lower value | z-score (the deposit names both 25 µM and 10 µM) | 0.83% of 99,000 active;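 active = Z-score of -3 or lower, scaled per plate to the spread of control and sample wells; inactive = z-score above -3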;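 note: negative z-score means lost luminescence so less FERM oligomerization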
Target sequence (Q14289 whole entry, looked up): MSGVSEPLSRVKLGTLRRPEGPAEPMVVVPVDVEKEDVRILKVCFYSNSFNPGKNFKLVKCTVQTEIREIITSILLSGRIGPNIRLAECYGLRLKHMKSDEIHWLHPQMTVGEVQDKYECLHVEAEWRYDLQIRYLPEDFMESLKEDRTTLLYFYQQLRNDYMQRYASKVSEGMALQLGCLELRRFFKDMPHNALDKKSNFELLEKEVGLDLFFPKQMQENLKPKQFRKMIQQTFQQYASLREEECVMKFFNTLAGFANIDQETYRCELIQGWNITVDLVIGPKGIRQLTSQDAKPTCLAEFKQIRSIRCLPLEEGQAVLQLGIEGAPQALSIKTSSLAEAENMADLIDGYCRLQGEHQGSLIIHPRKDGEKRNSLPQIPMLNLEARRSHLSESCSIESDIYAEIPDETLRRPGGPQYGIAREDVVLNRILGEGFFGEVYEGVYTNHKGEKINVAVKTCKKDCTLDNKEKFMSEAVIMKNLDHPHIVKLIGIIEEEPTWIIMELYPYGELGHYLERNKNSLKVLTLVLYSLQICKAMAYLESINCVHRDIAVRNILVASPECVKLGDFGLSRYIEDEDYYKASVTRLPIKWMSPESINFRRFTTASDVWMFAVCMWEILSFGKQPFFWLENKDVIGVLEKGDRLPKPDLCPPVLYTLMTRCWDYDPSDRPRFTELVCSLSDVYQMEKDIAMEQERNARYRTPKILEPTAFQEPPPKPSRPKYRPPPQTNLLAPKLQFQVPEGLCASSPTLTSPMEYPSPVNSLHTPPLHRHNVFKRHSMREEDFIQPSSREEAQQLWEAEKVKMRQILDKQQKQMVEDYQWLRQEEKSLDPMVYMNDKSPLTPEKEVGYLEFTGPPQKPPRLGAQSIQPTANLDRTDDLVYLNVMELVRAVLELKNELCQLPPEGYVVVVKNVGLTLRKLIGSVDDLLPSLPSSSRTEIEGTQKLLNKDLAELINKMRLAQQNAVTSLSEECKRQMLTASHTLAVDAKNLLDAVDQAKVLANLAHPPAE
H69AR growth 86K = blocks growth of human H69AR lung tumor cells; H69AR lung tumor viability, ATP luminescence, 72 h; stronger effect = lower value; viability, % at 10 µM; 6% of 85,000 active;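 active = viability at or below 40%; inactive = viability above 40%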;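 note: multidrug resistant small cell line overexpressing MRP-1 efflux transporter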
Fibroblast inh = blocks proliferation of human lung fibroblasts. LL 47 human lung fibroblast viability, ATP luminescence; stronger effect = lower value. viability, % at 10 µM. 1.1% of 85,000 active;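 active = viability at or below 50% in the single dose screen; inactive = viability above 50%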;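 note: compound exposure lasted 72 h before the ATP readout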
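material = human LL 47 lung fibroblast cells | dosing = compounds added from tenfold dosing solution, 0.1% DMSO final | timing = overnight cell rest, 72 h compound treatment at 37 °C | measured by = CellTiter-Glo luminescence measuring cellular ATP | evaluation = % viability versus median cells-only luminescence | control set = cell-only wells, no compound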
Of the large screens only hits and unclear results are named; the others gave an inactive call.

CCOc1ccccc1-n1c(CN2CCN(C(=O)c3ccco3)CC2)nc2ccccc2c1=O	Fibroblast inh 15
Cc1ccc2c(C)nc(NC3=NCN(C(C)C)CN3)nc2c1	none (no result: PTK2B oligo ant)
Cc1sc2nc(CN(C(=O)NC3CCCCC3)C3CCCCC3)[nH]c(=O)c2c1C	none (no result: Jurkat viability)
CCOC(=O)N1CCN(C(=O)c2ccc(C)c(S(=O)(=O)Nc3ccccc3)c2)CC1	H69AR growth 86K 36
N=c1c2c(-c3ccccc3)c(-c3ccccc3)n(Cc3ccco3)c2ncn1CCO	H69AR growth 86K 17.4 (no result: Jurkat viability)
COC(=O)c1oc2ccc(Br)cc2c1NC(=O)c1ccccc1	H69AR growth 86K 30
CC(C)C(=O)NC(c1ccco1)c1ccc2cccnc2c1O (centres undefined)	HUVEC prolif 384 2.1, Jurkat viability 90, H69AR growth 86K 1.9, Fibroblast inh 14 (no result: MT1-MMP txn act)
Cc1nc(C)c(-c2csc(Nc3cccnc3)n2)s1	Fibroblast inh 31
Cc1nc(-c2cccc(S(=O)(=O)N3CC(C)CC(C)C3)c2)cs1 (centres undefined)	PTK2B oligo ant -3.04 (no result: Jurkat viability)
CCCn1c(NCCO)nc2ccccc21	none (no result: Jurkat viability)
CCCN1C(=O)C(O)(CC(=O)c2cccc(OC)c2)c2ccccc21 (centres undefined)	H69AR growth 86K 27.7
CCOc1ccc(S(=O)(=O)Nc2cc(Cl)ccc2O)cc1	H69AR growth 86K 17
N#CC1=C(N)N(c2ccccc2)C2=C(C(=O)CCC2)C1c1ccsc1 (centres undefined)	H69AR growth 86K 27
COc1cccc(C(=O)Oc2c(CN3CCOCC3)cc(Cl)c3cccnc23)c1	H69AR growth 86K 1.5, Fibroblast inh 6.5 (no result: Jurkat viability)
CCCCOc1ccc(C(=O)N/N=C/c2ccc(OCCN3CCCCC3)c(OC)c2)cc1	none (no result: HUVEC prolif 384, Jurkat viability, MT1-MMP txn act, H69AR growth 86K, Fibroblast inh)
COc1ccc(C(=O)n2nc(-c3ccccc3)nc2N)cc1OC	none
Cn1c(-c2ccc3c(c2)OCO3)cnc1NC(=O)CCC(=O)NCCc1ccccc1	none
CCOc1ccc2c(c1)-c1c(ssc1=S)C(C)(C)N2C	H69AR growth 86K 32 (no result: Jurkat viability)
O=C(Cn1nnc(-c2ccccc2)n1)OCc1ccccc1	none (no result: HUVEC prolif 384, H69AR growth 86K, Fibroblast inh)
CCOc1ccc(NS(=O)(=O)c2ccc(NS(=O)(=O)c3ccccc3)cc2)cc1	none (no result: Jurkat viability)
Cc1cc(O)ccc1Nc1nc(-c2sc(N)nc2C)cs1	none
CCOC(=O)C1C(=O)Nc2nc3ccccc3n2C1C(C)C (centres undefined)	none
O=C(CN1CCCCC1)N1CCCc2ccccc21	none (no result: HUVEC prolif 384, Jurkat viability, MT1-MMP txn act, H69AR growth 86K, Fibroblast inh)
c1ccc(-c2cc3c(N4CCOCC4)ncnc3s2)cc1	H69AR growth 86K 30.9 (no result: Fibroblast inh)
Cc1cccc(Nc2nc(N3CCCCC3)nc(N3CCCCC3)n2)c1	none (no result: Jurkat viability, MT1-MMP txn act)
c1ccc(-c2nc(NCCCN3CCOCC3)c3ccccc3n2)cc1	H69AR growth 86K 26
CCc1nnc(NC(=O)C(C)Sc2ccccc2)s1 (centres undefined)	none (no result: PTK2B oligo ant)
Cc1c(C=O)cnn1CCC(=O)O	none (no result: Jurkat viability)
CCn1c(=O)c(=O)[nH]c2cc(C(=O)NC3CCCc4ccccc43)ccc21 (centres undefined)	H69AR growth 86K 32 (no result: Jurkat viability)
O=C(CCl)N(c1ccccc1)c1c[nH]c2ccccc12	HUVEC prolif 384 6.9, H69AR growth 86K 0.4, Fibroblast inh 1.7 (no result: Jurkat viability)
CCn1nc(C)c(C(=O)Nc2cc(Oc3ccc(Cl)cc3)cc([N+](=O)[O-])c2)c1C	none (no result: HUVEC prolif 384, Jurkat viability, MT1-MMP txn act, H69AR growth 86K, Fibroblast inh)
CCOC(=O)c1c(C)c(C(=O)Nc2ccc(N(C)C)cc2)c(C)n1CC	Jurkat viability 59, H69AR growth 86K 19
CCOC(=O)c1ccc2nc(NC(=O)c3ccco3)sc2c1	none
Cc1ccc(SCC(=O)Nc2ccccc2C(=O)O)cc1	none (no result: Jurkat viability)
Oc1c(C(Nc2nc3ccccc3s2)c2ccco2)ccc2cccnc12 (centres undefined)	HUVEC prolif 384 4.5, Jurkat viability 62, Fibroblast inh 17
CCCCN(CCCC)S(=O)(=O)c1ccc(NC(=O)Cc2cccs2)cc1	PTK2B oligo ant -3.2 (no result: Jurkat viability)
CC(=O)Nc1cccc(NC(=O)C2CCCN2C(=O)Nc2ccccc2C)c1 (centres undefined)	none
